Converted amounts (≈) assume the structure as drawn. The source made the active and inactive calls. The calls are words filed in the database; no cut-off is given here.
Key:
HL-60 [1] = test: Induction of necrosis in human HL60 cells at 20 uM after 48 hrs by Hoechst 33258/propidium iodide staining based phase contrast microscopic analysis; format: functional
Method in brief: (§1)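 Cells in 48-well plates treated with 0.5, 10, 20 or 40 µM for 24 and 48 h. Values are read at 48 h, 20 µM for test agents and 0.5 µM for controls. Staining is Hoechst 33258/propidium iodide double staining with fluorescence microscopy. Blue nuclei are viable or early-to-mid apoptotic, and pink nuclei are late apoptotic or necrotic. Apoptosis and necrosis are scored from chromatin condensation as % of cells. Cells are grown at 37 °C in 5% CO2 in RPMI, DMEM or McCoy's 5A with 10–15% heat-inactivated FCS.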

HL-60 [2] = test: Antiproliferative activity against human HL60 cells after 24 and 72 hrs by MTT assay; format: functional, cell-based
Method in brief: (§2)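 ATCC human cell lines are kept in RPMI, DMEM or McCoy's 5A with 10–15% heat-inactivated FCS at 37 °C and 5% CO2. They are seeded at 1×10^4–1×10^5 cells/mL in 48-well plates and exposed to 0.5, 10, 20 or 40 µM. Viability is read by MTT (590 nm) at 24 and 72 h. Growth is expressed relative to untreated cells and IC50 is fitted, in triplicate.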

Bacillus cereus [3] = test: Antimicrobial activity against Bacillus cereus ATCC 11778 for 24 hrs by microdillution method; format: functional; settings: ATCC 11778, 24 h
Method in brief: (§3)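 Broth microdilution. Compound is dissolved in DMSO (2 mg/mL) and diluted in Mueller Hinton broth as two-fold serial dilutions from 256 to 0.125 µg/mL. Bacteria are pre-grown in nutrient broth at 30 °C, and the final inoculum is about 10^6 cfu/mL. Tests are incubated 37 °C for 24 h. MIC is the lowest concentration giving complete inhibition. Streptomycin is the positive control.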

Escherichia coli = test: Antimicrobial activity against Escherichia coli ATCC 25922 assessed as zone of inhibition at 30 uL for 24 hrs at 37 degC by disk diffusion test; format: functional, organism-based
Method in brief: (§4)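 Compound (30 µL of a fresh 1000 µg/mL DMSO stock) goes into a 6 mm well cut in Mueller Hinton agar inoculated with 0.1 mL broth culture adjusted to 0.5 McFarland (about 1×10^8 cells/mL). Plates are incubated 24 h at 37 °C, then zone of inhibition diameter is measured in mm.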

HeLa [4] = test: Antiproliferative activity against human HeLa cells after 24 and 72 hrs by MTT assay; format: functional, cell-based; method in brief: as §2
Bacillus thuringiensis [5] = test: Antimicrobial activity against Bacillus thuringiensis for 24 hrs by microdillution method; format: functional; method in brief: as §3
HT-29 [6] = test: Induction of apoptosis in human HT-29 cells at 20 uM after 48 hrs by Hoechst 33258/propidium iodide staining based phase contrast microscopic analysis; format: functional; method in brief: as §1
Klebsiella pneumoniae = test: Antimicrobial activity against Klebsiella pneumoniae ATCC 13882 assessed as zone of inhibition at 30 uL for 24 hrs at 37 degC by disk diffusion test; format: functional, organism-based; method in brief: as §4
Candida albicans = test: Antimicrobial activity against Candida albicans ATCC 10231 assessed as zone of inhibition at 30 uL for 24 hrs at 30 degC by disk diffusion test; format: functional, organism-based
Method in brief: (§5)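 Agar well diffusion on Mueller Hinton agar seeded with 0.1 mL broth culture (18–24 h), adjusted to 0.5 McFarland (about 1×10^8 bacteria or 1×10^6 yeast cells/mL). A 6 mm well is filled with 30 µL of compound from a fresh 1000 µg/mL DMSO stock. Plates are held at 30 °C for 24 h and inhibition zone diameter is read in mm.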

SAOS-2 [7] = test: Induction of necrosis in human Saos2 cells at 20 uM after 48 hrs by Hoechst 33258/propidium iodide staining based […] microscopic analysis; format: functional; method in brief: as §1
Micrococcus luteus = test: Antimicrobial activity against Micrococcus luteus ATCC 9341 assessed as zone of inhibition at 30 uL for 24 hrs at 30 degC by disk diffusion test; format: functional, organism-based; method in brief: as §5
HeLa [8] = test: Induction of necrosis in human HeLa cells at 20 uM after 48 hrs by Hoechst 33258/propidium iodide staining based phase contrast microscopic analysis; format: functional; method in brief: as §1
Saccharomyces cerevisiae = test: Antimicrobial activity against Saccharomyces cerevisiae ATCC 9763 assessed as zone of inhibition at 30 uL for 24 hrs at 30 degC by disk diffusion test; format: functional, organism-based; method in brief: as §5
Bacillus subtilis [9] = test: Antimicrobial activity against Bacillus subtilis ATCC 6633 assessed as zone of inhibition at 30 uL for 24 hrs at 30 degC by disk diffusion test; format: functional; method in brief: as §5
Nakaseomyces glabratus = test: Antimicrobial activity against Candida glabrata assessed as zone of inhibition at 30 uL for 24 hrs at 30 degC by disk diffusion test; format: functional, organism-based; method in brief: as §5
[10] = tested on: Staphylococcus epidermidis; test: Antimicrobial activity against Staphylococcus epidermidis ATCC 12228 assessed as zone of inhibition at 30 uL for 24 hrs at 37 degC by disk diffusion test; format: functional, organism-based; method in brief: as §4
HL-60 [11] = test: Induction of apoptosis in human HL60 cells at 20 uM after 48 hrs by Hoechst 33258/propidium iodide staining based phase contrast microscopic analysis; format: functional; method in brief: as §1
MCF7 [12] = test: Induction of apoptosis in human MCF7 cells at 20 uM after 48 hrs by Hoechst 33258/propidium iodide staining based phase contrast microscopic analysis; format: functional; method in brief: as §1
Cyberlindnera jadinii = test: Antimicrobial activity against Candida utilis ATCC 9950 assessed as zone of inhibition at 30 uL for 24 hrs at 30 degC by disk diffusion test; format: functional, organism-based; method in brief: as §5
Candida tropicalis = test: Antimicrobial activity against Candida tropicalis assessed as zone of inhibition at 30 uL for 24 hrs at 30 degC by disk diffusion test; format: functional, organism-based; method in brief: as §5
Caco-2 [13] = test: Induction of apoptosis in human Caco2 cells at 20 uM after 48 hrs by Hoechst 33258/propidium iodide staining based phase contrast microscopic analysis; format: functional; method in brief: as §1
MCF7 [14] = test: Induction of necrosis in human MCF7 cells at 20 uM after 48 hrs by Hoechst 33258/propidium iodide staining based phase contrast microscopic analysis; format: functional; method in brief: as §1
Enterococcus faecalis = test: Antimicrobial activity against Enterococcus faecalis ATCC 29212 assessed as zone of inhibition at 30 uL for 24 hrs at 37 degC by disk diffusion test; format: functional, organism-based; method in brief: as §4
Caco-2 [15] = test: Antiproliferative activity against human Caco2 cells after 24 and 72 hrs by MTT assay; format: functional, cell-based; method in brief: as §2
[16] = Antiproliferative activity against human Saos2 cells after 24 and 72 hrs by MTT assay; format: functional, cell-based; settings: SAOS-2; method in brief: as §2
Staphylococcus aureus = test: Antimicrobial activity against Staphylococcus aureus ATCC 25923 assessed as zone of inhibition at 30 uL for 24 hrs at 37 degC by disk diffusion test; format: functional, organism-based; method in brief: as §4
HT-29 [17] = test: Antiproliferative activity against human HT-29 cells after 24 and 72 hrs by MTT assay; format: functional, cell-based; method in brief: as §2
Bacillus thuringiensis [18] = test: Antimicrobial activity against Bacillus thuringiensis assessed as zone of inhibition at 30 uL for 24 hrs at 30 degC by disk diffusion test; format: functional; method in brief: as §5
Pseudomonas aeruginosa = test: Antimicrobial activity against Pseudomonas aeruginosa ATCC 35032 assessed as zone of inhibition at 30 uL for 24 hrs at 37 degC by disk diffusion test; format: functional, organism-based; method in brief: as §4
HeLa [19] = test: Induction of apoptosis in human HeLa cells at 20 uM after 48 hrs by Hoechst 33258/propidium iodide staining based phase contrast microscopic analysis; format: functional; method in brief: as §1
Bacillus subtilis [20] = test: Antimicrobial activity against Bacillus subtilis ATCC 6633 for 24 hrs by microdillution method; format: functional; settings: ATCC 6633, 24 h; method in brief: as §3
HT-29 [21] = test: Induction of necrosis in human HT-29 cells at 20 uM after 48 hrs by Hoechst 33258/propidium iodide staining based phase contrast microscopic analysis; format: functional; method in brief: as §1
Bacillus cereus [22] = test: Antimicrobial activity against Bacillus cereus ATCC 11778 assessed as zone of inhibition at 30 uL for 24 hrs at 30 degC by disk diffusion test; format: functional; method in brief: as §5
Proteus vulgaris = test: Antimicrobial activity against Proteus vulgaris ATCC 33420 assessed as zone of inhibition at 30 uL for 24 hrs at 37 degC by disk diffusion test; format: functional, organism-based; method in brief: as §4
Salmonella typhimurium = test: Antimicrobial activity against Salmonella typhimurium ATCC 14028 assessed as zone of inhibition at 30 uL for 24 hrs at 37 degC by disk diffusion test; format: functional, organism-based; settings: Salmonella enterica subsp. enterica serovar Typhimurium; method in brief: as §4
SAOS-2 [23] = test: Induction of apoptosis in human Saos2 cells at 20 uM after 48 hrs by Hoechst 33258/propidium iodide staining based phase contrast microscopic analysis; format: functional; method in brief: as §1
Caco-2 [24] = test: Induction of necrosis in human Caco2 cells at 20 uM after 48 hrs by Hoechst 33258/propidium iodide staining based phase contrast microscopic analysis; format: functional; method in brief: as §1
MCF7 [25] = test: Antiproliferative activity against human MCF7 cells after 24 and 72 hrs by MTT assay; format: functional, cell-based; method in brief: as §2

| SMILES | Activity (HL-60 [1]) | IC50 (HL-60 [2]) | MIC (Bacillus cereus [3]) | diameter of the inhibition zone (DIZ) (Escherichia coli) | IC50 (HeLa [4]) | MIC (Bacillus thuringiensis [5]) | Activity (HT-29 [6]) | diameter of the inhibition zone (DIZ) (Klebsiella pneumoniae) | diameter of the inhibition zone (DIZ) (Candida albicans) | Activity (SAOS-2 [7]) | diameter of the inhibition zone (DIZ) (Micrococcus luteus) | Activity (HeLa [8]) | diameter of the inhibition zone (DIZ) (Saccharomyces cerevisiae) | diameter of the inhibition zone (DIZ) (Bacillus subtilis [9]) | diameter of the inhibition zone (DIZ) (Nakaseomyces glabratus) | diameter of the inhibition zone (DIZ) [10] | Activity (HL-60 [11]) | Activity (MCF7 [12]) | diameter of the inhibition zone (DIZ) (Cyberlindnera jadinii) | diameter of the inhibition zone (DIZ) (Candida tropicalis) | further results |
| --- | --- | --- | --- | --- | --- | --- | --- | --- | --- | --- | --- | --- | --- | --- | --- | --- | --- | --- | --- | --- | --- |
| CC1(C)CC[C@]2(C(=O)O)CC[C@]3(C)C(=CC[C@@H]4[C@@]5(C)CC[C@H](O)[C@@](C)(/C=N/O)[C@@H]5CC[C@]43C)[C@@H]2C1 | 3% | 3.9 µM | 128 µg/mL (≈ 264 µM) | inactive | 8.71 µM | 128 µg/mL (≈ 264 µM) | 27% | inactive | inactive | 3% | inactive | 3% | inactive | 11 mm | inactive | inactive | 30% | 26% | inactive | inactive | Activity (Caco-2 [13]): 23%; Activity (MCF7 [14]): 4%; diameter of the inhibition zone (DIZ) (Enterococcus faecalis): inactive; IC50 (Caco-2 [15]): 28.1 µM; IC50 [16]: 7.93 µM; diameter of the inhibition zone (DIZ) (Staphylococcus aureus): inactive; IC50 (HT-29 [17]): 10.9 µM; diameter of the inhibition zone (DIZ) (Bacillus thuringiensis [18]): 10 mm; diameter of the inhibition zone (DIZ) (Pseudomonas aeruginosa): inactive; Activity (HeLa [19]): 26%; MIC (Bacillus subtilis [20]): 64 µg/mL (≈ 132 µM); Activity (HT-29 [21]): 0.7%; diameter of the inhibition zone (DIZ) (Bacillus cereus [22]): 9 mm; diameter of the inhibition zone (DIZ) (Proteus vulgaris): inactive; diameter of the inhibition zone (DIZ) (Salmonella typhimurium): inactive; Activity (SAOS-2 [23]): 27%; Activity (Caco-2 [24]): 3%; IC50 (MCF7 [25]): 7.5 µM |
| CC1(C)CC[C@]2(C(=O)O)CC[C@]3(C)C(=CC[C@@H]4[C@@]5(C)CC[C@H](O)[C@@](C)(C=O)[C@@H]5CC[C@]43C)[C@@H]2C1 | 4% | 10.4 µM | 32 µg/mL (≈ 68 µM) | inactive | 22.5 µM | 32 µg/mL (≈ 68 µM) | 21% | inactive | inactive | 2% | inactive | 0% | inactive | 13 mm | inactive | inactive | 33% | 30% | inactive | inactive | Activity (Caco-2 [13]): 20%; Activity (MCF7 [14]): 4%; diameter of the inhibition zone (DIZ) (Enterococcus faecalis): inactive; IC50 (Caco-2 [15]): 16.7 µM; IC50 [16]: 7.85 µM; diameter of the inhibition zone (DIZ) (Staphylococcus aureus): inactive; IC50 (HT-29 [17]): 11.9 µM; diameter of the inhibition zone (DIZ) (Bacillus thuringiensis [18]): 13 mm; diameter of the inhibition zone (DIZ) (Pseudomonas aeruginosa): inactive; Activity (HeLa [19]): 29%; MIC (Bacillus subtilis [20]): 32 µg/mL (≈ 68 µM); Activity (HT-29 [21]): 2%; diameter of the inhibition zone (DIZ) (Bacillus cereus [22]): 13 mm; diameter of the inhibition zone (DIZ) (Proteus vulgaris): inactive; diameter of the inhibition zone (DIZ) (Salmonella typhimurium): inactive; Activity (SAOS-2 [23]): 36%; Activity (Caco-2 [24]): 0%; IC50 (MCF7 [25]): 9.02 µM |

— ChEMBL document CHEMBL3297654, “Synthesis, antimicrobial and cytotoxic activities, and structure-activity relationships of gypsogenin derivatives against human cancer cells” (Eur J Med Chem, 2014)
